Laboratory results taken from ChEMBL document CHEMBL3739331, “Synthesis and Bioactivities of Kanamycin B-Derived Cationic Amphiphiles” (J Med Chem, 2015).
Converted amounts (≈) assume the structure as drawn. The source made the active and inactive calls. The calls are words filed in the database; no cut-off is given here.

Experiments:
[1] = system: Candida albicans; test: Antifungal activity against azole-resistant Candida albicans MYA-1003 after 48 hrs by microbroth dilution method; format: functional; conditions: MYA-1003, 48 h
Method in brief: (§1)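 Yeast MIC by broth microdilution, run in duplicate. The aminoglycoside compounds are read as MIC-0 (complete inhibition). Azoles are read as MIC-2 (50% inhibition).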

[2] = system: Candida albicans; test: Antifungal activity against azole-susceptible Candida albicans ATCC MYA-2310 after 48 hrs by microbroth dilution method; format: functional; conditions: ATCC MYA-2310, 48 h; method in brief: as §1
[3] = system: Candida albicans; test: Antifungal activity against azole-resistant Candida albicans ATCC 10231 after 48 hrs by microbroth dilution method; format: functional; conditions: ATCC 10231, 48 h; method in brief: as §1
[4] = system: Candida albicans; test: Antifungal activity against azole-resistant Candida albicans ATCC 90819 after 48 hrs by microbroth dilution method; format: functional; conditions: ATCC 90819, 48 h; method in brief: as §1
[5] = system: Aspergillus nidulans; test: Antifungal activity against Aspergillus nidulans ATCC 38163 after 48 hrs by microbroth dilution method; format: functional; conditions: ATCC 38163, 48 h
Method in brief: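 Filamentous fungus MIC by broth microdilution, run in duplicate. All compounds are read as MIC-0 (complete inhibition).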

[6] = system: Candida albicans; test: Antifungal activity against azole-resistant Candida albicans MYA-1237 after 48 hrs by microbroth dilution method; format: functional; conditions: MYA-1237, 48 h; method in brief: as §1
[7] = system: Candida albicans; test: Antifungal activity against azole-susceptible Candida albicans ATCC MYA-2876 after 48 hrs by microbroth dilution method; format: functional; conditions: ATCC MYA-2876, 48 h; method in brief: as §1
[8] = system: Candida albicans; test: Antifungal activity against azole-resistant Candida albicans ATCC 64124 after 48 hrs by microbroth dilution method; format: functional; conditions: ATCC 64124, 48 h; method in brief: as §1
[9] = system: Bacillus subtilis subsp. subtilis str. 168; test: Activity of Bacillus subtilis 168 APH(2'')-1a assessed as compound phosphorylation activity by Ellman's method
[10] = system: Salmonella enterica; test: Antibacterial activity against Salmonella enterica ATCC 14028 by microdilution method; format: functional
Method in brief: (§2)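 Broth microdilution MIC against the named bacterial strain, reported in μg/mL; each determination run at least in duplicate.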

[11] = system: Enterococcus; test: Antibacterial activity against vancomycin-resistant Enterococcus by microdilution method; format: functional
Method in brief: (§3)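 Broth microdilution MIC, in μg/mL, against a panel of Gram-positive and Gram-negative strains. Run at least in duplicate.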

[12] = system: Listeria monocytogenes; test: Antibacterial activity against Listeria monocytogenes ATCC 19115 by microdilution method; format: functional; method in brief: as §2
[13] = system: Staphylococcus aureus; test: Antibacterial activity against methicillin-resistant Staphylococcus aureus by microdilution method; format: functional; method in brief: as §3
[14] = system: Bacillus subtilis; test: Antibacterial activity against Bacillus subtilis 168 by microdilution method; format: functional; conditions: subsp. subtilis str. 168; method in brief: as §2
[15] = system: Pseudomonas aeruginosa; test: Antibacterial activity against Pseudomonas aeruginosa ATCC 27853 by microdilution method; format: functional; method in brief: as §2
[16] = system: Staphylococcus aureus; test: Antibacterial activity against Staphylococcus aureus NRS22 (USA 600) by microdilution method; format: functional; method in brief: as §2
[17] = system: Staphylococcus aureus; test: Antibacterial activity against Staphylococcus aureus NRS385 (USA 300) by microdilution method; format: functional; method in brief: as §3
[18] = system: Enterobacter cloacae; test: Antibacterial activity against Enterobacter cloacae ATCC 13047 by microdilution method; format: functional; method in brief: as §2
[19] = Activity of AAC(6')-1e/APH(2'')-1a (unknown origin) assessed as compound acetylation activity by Ellman's method
[20] = system: Staphylococcus aureus; test: Antibacterial activity against Staphylococcus aureus NRS383 (USA 200) by microdilution method; format: functional; method in brief: as §2
[21] = Activity of AAC(3)-4 (unknown origin) assessed as compound acetylation activity by Ellman's method
[22] = system: Mycobacterium tuberculosis; test: Activity of Mycobacterium tuberculosis Eis assessed as compound acetylation activity by Ellman's method
[23] = system: Serratia marcescens; test: Activity of Serratia marcescens AAC(6')-2d assessed as compound acetylation activity by Ellman's method
[24] = system: Staphylococcus aureus; test: Antibacterial activity against Staphylococcus aureus ATCC 29213 by microdilution method; format: functional; method in brief: as §2
[25] = system: Staphylococcus aureus; test: Antibacterial activity against Staphylococcus aureus NRS382 (USA 100) by microdilution method; format: functional; method in brief: as §2
[26] = system: Mycobacterium tuberculosis; test: Activity of Mycobacterium tuberculosis AAC(2')-1c assessed as compound acetylation activity by Ellman's method
[27] = system: Acinetobacter baumannii; test: Antibacterial activity against Acinetobacter baumannii ATCC 19606 by microdilution method; format: functional; method in brief: as §2
[28] = system: Escherichia coli; test: Antibacterial activity against Escherichia coli MC1061 by microdilution method; format: functional; method in brief: as §3
[29] = system: Klebsiella pneumoniae; test: Antibacterial activity against Klebsiella pneumoniae ATCC 27736 by microdilution method; format: functional; method in brief: as §2
[30] = system: Staphylococcus epidermidis; test: Antibacterial activity against Staphylococcus epidermidis ATCC 12228 by microdilution method; format: functional; method in brief: as §2
[31] = Hemolytic activity against mouse RBC at 100 to 500 ug/ml after 60 mins; format: ADME, cell-based; conditions: erythrocyte, 1 h
[32] = system: A549; test: Cytotoxicity against human A549 cells after 24 hrs by resazurin assay; format: cell-based; conditions: human, a549, 24 h
[33] = system: Mycolicibacterium smegmatis; test: Antibacterial activity against Mycobacterium smegmatis MC2 155 by microdilution method; format: functional; conditions: str. MC2 155; method in brief: as §3
[34] = Cytotoxicity against human BEAS2B cells after 24 hrs by resazurin assay; format: cell-based, BEAS-2B; conditions: human, beas-2b

SMILES | MIC50 [1] [µg/mL] | MIC50 [3] [µg/mL] | MIC50 [4] [µg/mL] | MIC [5] [µg/mL] | MIC50 [6] [µg/mL] | MIC50 [7] [µg/mL] | MIC50 [8] [µg/mL] | Activity [9] | MIC [1] [µg/mL] | MIC [10] [µg/mL] | MIC [12] [µg/mL] | MIC [14] [µg/mL] | MIC [2] [µg/mL] | MIC [3] [µg/mL] | MIC [17] [µg/mL] | MIC [4] [µg/mL] | MIC [18] [µg/mL] | MIC [6] [µg/mL] | Activity [19] | Activity [21] | other results
OC(Cn1cncn1)(Cn1cncn1)c1ccc(F)cc1F [FLUCONAZOLE] | 62.5 (≈ 204 µM) | 62.5 (≈ 204 µM) | > 125 | > 62.5 | 62.5 (≈ 204 µM) | 15.6 (≈ 50.9 µM) | 125 (≈ 408 µM) | – | – | – | – | – | – | – | – | – | – | – | – | – | MIC50 [2]: > 125 µg/mL
CCCCCCCCCCCCS(=O)(=O)C[C@@H]1O[C@@H](O[C@@H]2[C@@H](O)[C@H](O[C@@H]3O[C@@H](CN)[C@H](O)[C@@H](O)[C@@H]3N)[C@@H](N)C[C@H]2N)[C@@H](O)[C@H](N)[C@H]1O (stereo in doubt) | – | – | – | 3.9 (≈ 5.57 µM) | – | – | – | inactive | 62.5 (≈ 89.3 µM) | 64 (≈ 91.4 µM) | 4 (≈ 5.72 µM) | > 128 | 62.5 (≈ 89.3 µM) | 31.2 (≈ 44.6 µM) | 64 (≈ 91.4 µM) | 62.5 (≈ 89.3 µM) | > 128 | 62.5 (≈ 89.3 µM) | inactive | inactive | MIC [11]: 32 µg/mL (≈ 45.7 µM); MIC [13]: 64 µg/mL (≈ 91.4 µM); MIC [15]: 16 µg/mL (≈ 22.9 µM); MIC [16]: 32 µg/mL (≈ 45.7 µM); MIC [20]: 32 µg/mL (≈ 45.7 µM); Activity [22]: inactive; Activity [23]: inactive; MIC [24]: 128 µg/mL (≈ 183 µM); MIC [25]: 64 µg/mL (≈ 91.4 µM); Activity [26]: inactive; MIC [7]: 31.2 µg/mL (≈ 44.6 µM); MIC [8]: 31.2 µg/mL (≈ 44.6 µM); MIC [27]: 128 µg/mL (≈ 183 µM); MIC [28]: > 128 µg/mL; MIC [29]: 128 µg/mL (≈ 183 µM); MIC [30]: > 128 µg/mL
CCC(C)n1ncn(-c2ccc(N3CCN(c4ccc(OCC5COC(Cn6cncn6)(c6ccc(Cl)cc6Cl)O5)cc4)CC3)cc2)c1=O (stereo not given) [ITRACONAZOLE] | 31.2 (≈ 44.2 µM) | 0.5 (≈ 0.709 µM) | 31.2 (≈ 44.2 µM) | ≤ 1.95 | 31.2 (≈ 44.2 µM) | 7.8 (≈ 11.1 µM) | > 62.5 | – | – | – | – | – | – | – | – | – | – | – | – | – | –
CCCCCCCCCCCCCCSC[C@H]1O[C@H](O[C@@H]2[C@@H](O)[C@H](O[C@H]3O[C@H](CN)[C@@H](O)C[C@H]3N)[C@@H](N)C[C@H]2N)[C@H](O)[C@@H](N)[C@@H]1O | – | – | – | 7.8 (≈ 11.5 µM) | – | – | – | – | – | – | – | – | – | – | – | – | – | – | – | – | –
CCCCCCCCSC[C@H]1O[C@H](O[C@@H]2[C@@H](O)[C@H](O[C@H]3O[C@H](CN)[C@@H](O)C[C@H]3N)[C@@H](N)C[C@H]2N)[C@H](O)[C@@H](N)[C@@H]1O | – | – | – | 125 (≈ 210 µM) | – | – | – | – | – | – | – | – | – | – | – | – | – | – | – | – | –
CCCCCCCCCCSC[C@@H]1O[C@@H](O[C@@H]2[C@@H](O)[C@H](O[C@@H]3O[C@@H](CN)[C@H](O)[C@@H](O)[C@@H]3N)[C@@H](N)C[C@H]2N)[C@@H](O)[C@H](N)[C@H]1O (stereo in doubt) | – | – | – | ≤ 1.95 | – | – | – | inactive | 125 (≈ 195 µM) | > 128 | 2 (≈ 3.13 µM) | 128 (≈ 200 µM) | 62.5 (≈ 97.7 µM) | 125 (≈ 195 µM) | 32 (≈ 50 µM) | 125 (≈ 195 µM) | > 128 | 125 (≈ 195 µM) | inactive | inactive | Activity [31]: Non-toxic; Activity [32]: Non-toxic; Activity [22]: inactive; Activity [23]: inactive; MIC [24]: 16 µg/mL (≈ 25 µM); MIC [33]: 8 µg/mL (≈ 12.5 µM); Activity [26]: inactive; MIC [7]: 125 µg/mL (≈ 195 µM); MIC [8]: 125 µg/mL (≈ 195 µM); MIC [27]: > 128 µg/mL; Activity [34]: Non-toxic; MIC [28]: > 128 µg/mL; MIC [29]: > 128 µg/mL; MIC [30]: > 128 µg/mL
